Measured values gathered from unrelated publications.
Compare with care: the assays were run in different laboratories.
Cell line: HOP-62
Read-out: cell growth or viability

COc1cccc(Oc2ccccc2NC(=O)CNC(=O)c2cccc3ccccc23)c1 — GI50 (SRB; 48 h): 0.302 µM
O=C1NCCc2[nH]c(-c3ccncc3)cc21 — IC50: 9.94 µM
CCCc1n(Cc2ccc3ccccc3n2)cc[n+]1Cc1ccc2ccccc2n1 — TGI (SRB): 19.4 µM
COc1ccc(-c2ccc(-c3ccc(C(=N)N)nc3)s2)cc1 — GI50 (SRB): 1.8 µM
COc1ccc(C(=O)/C=C/c2cccc3ccccc23)cc1S(N)(=O)=O — inhibition (SRB; 10 µM): 82%
O=C1Nc2ccccc2C1=NNc1nnc2n1N=C(c1ccccc1)CS2 — inhibition (SRB; 10 µM): 54%
O=C1NC(=NCc2cccs2)S/C1=C\c1ccc2ncccc2c1 — IC50: > 10 µM
c1ccc2cc(Cn3cc[n+](Cc4ccc5ccccc5c4)c3)ccc2c1 — TGI (SRB): 17 µM
COc1ccc(-c2ccc(-c3ccc(C(=N)N)nc3)s2)cc1Cl — GI50 (SRB): 1.9 µM
CCCCc1n(Cc2ccc3ccccc3n2)cc[n+]1Cc1ccc2ccccc2n1 — TGI (SRB): 12 µM
COc1cccc2c1C(=O)c1c(O)c3c(c(O)c1C2=O)C[C@@](O)(C(=O)CO)C[C@@H]3O[C@H]1C[C@H](N)[C@H](O)[C@H](C)O1 — inhibition (SRB; 10 µg/mL, 48 h): 98.9%
COc1ccc(C(=O)/C=C/c2c(F)cccc2Cl)cc1S(N)(=O)=O — GI50 (SRB; 48 h): 3 µM
